This note sets out measurements from ChEMBL document CHEMBL1139314, “Discovery and structure-activity relationships of 4-aminoquinazoline derivatives, a novel class of opioid receptor like-1 (ORL1) antagonists” (Bioorg Med Chem, 2009).

By Ki is commonly meant the dissociation constant of the complex between target and ligand, obtained from inhibition or displacement. A low value points to higher affinity. The term IC50 denotes the concentration needed to halve the response being measured.

The target of assay [1] is Mu-type opioid receptor (Rattus norvegicus, UniProt P33535). Put plainly: Displacement of [3H]diprenorphine from rat mu opioid receptor expressed in CHO-K1 cells. Format: cell-based. The method in brief: (§1)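 Competition binding used membranes from stably transfected CHO-K1 cells. The radioligand was leucyl-[3H]nociceptin for ORL1 and [3H]diprenorphine for mu, delta and kappa. Nonspecific binding was defined with unlabeled nociceptin (ORL1), naloxone (mu), naltrindole (delta) or naloxone benzoylhydrazone (kappa). Incubation was 1 h at 25 °C in 50 mM Tris-HCl pH 7.8 with 5 mM MgCl2, 1 mM EGTA and 0.1% BSA. Samples were filtered on PEI-soaked GF/B filters and counted. Ki was derived by Cheng–Prusoff.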
Chain of Mu-type opioid receptor (Rattus norvegicus, UniProt P33535) (P33535 whole entry): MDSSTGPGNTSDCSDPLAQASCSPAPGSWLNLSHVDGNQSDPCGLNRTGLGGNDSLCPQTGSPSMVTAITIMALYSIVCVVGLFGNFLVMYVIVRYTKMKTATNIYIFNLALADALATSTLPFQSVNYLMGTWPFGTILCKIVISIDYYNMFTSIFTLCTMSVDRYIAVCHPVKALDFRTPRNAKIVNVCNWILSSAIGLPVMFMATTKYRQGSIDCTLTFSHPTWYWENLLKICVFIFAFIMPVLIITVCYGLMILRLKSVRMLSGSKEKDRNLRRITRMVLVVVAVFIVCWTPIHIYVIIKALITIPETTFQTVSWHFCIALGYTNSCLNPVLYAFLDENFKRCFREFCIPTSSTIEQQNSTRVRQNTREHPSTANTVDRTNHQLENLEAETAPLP
In general terms: Displacement assays read how much labelled ligand stays bound in the presence of the test substance.

A short description of assay [2]: Displacement of [3H]nociceptin from human ORL1 receptor expressed in CHO-K1 cells. Format: cell-based. The method, boiled down: as §1
The nature of assay [3]: Selectivity ratio of Ki for rat mu opioid receptor to Ki for human ORL1 receptor. The method in brief: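 Membranes came from CHO-K1 cells expressing rat mu opioid receptor ([3H]diprenorphine; naloxone defines nonspecific binding) or human ORL1 ([3H]nociceptin; unlabeled nociceptin). Ki values were calculated by Cheng–Prusoff.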
The target in assay [4] is Mu-type opioid receptor (Homo sapiens, UniProt P35372). Put plainly: Displacement of [3H]diprenorphine from human mu opioid receptor expressed in CHO-K1 cells. It is filed as cell-based. The method, boiled down: as §1
Chain of Mu-type opioid receptor (Homo sapiens, UniProt P35372) (P35372 whole entry): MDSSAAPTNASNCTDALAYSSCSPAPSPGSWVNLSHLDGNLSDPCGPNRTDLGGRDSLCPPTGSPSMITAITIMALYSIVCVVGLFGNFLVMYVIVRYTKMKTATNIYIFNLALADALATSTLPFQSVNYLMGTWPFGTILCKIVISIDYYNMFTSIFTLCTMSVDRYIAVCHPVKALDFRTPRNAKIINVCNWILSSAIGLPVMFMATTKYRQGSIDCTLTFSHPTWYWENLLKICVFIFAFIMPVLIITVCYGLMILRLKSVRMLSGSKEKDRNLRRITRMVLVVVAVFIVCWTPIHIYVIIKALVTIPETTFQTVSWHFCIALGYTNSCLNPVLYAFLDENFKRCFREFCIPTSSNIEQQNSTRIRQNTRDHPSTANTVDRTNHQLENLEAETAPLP
The target of assay [5] is Delta-type opioid receptor (Rattus norvegicus, UniProt P33533). Kind of assay: Displacement of [3H]diprenorphine from rat delta opioid receptor expressed in CHO-K1 cells. It is filed as cell-based. The method in brief:
as §1

Assay [6] deals with Kappa-type opioid receptor (Rattus norvegicus, UniProt P34975). Kind of assay: Displacement of [3H]diprenorphine from rat kappa opioid receptor expressed in CHO-K1 cells. It is filed as cell-based. The method, boiled down:
as §1

Assay [7] in a line: Antagonist activity at human ORL1 receptor expressed in CHO-K1 cells assessed as inhibition of cAMP accumulation. Background: Cyclic AMP is a second messenger, typically raised through Gs and lowered through Gi signalling.
Assay [8] concerns CHO-K1. Kind of assay: Antagonist activity at human ORL1 receptor expressed in CHO-K1 cells assessed as inhibition of forskolin-stimulated cAMP accumulation. Format: functional, cell-based. The method, boiled down:
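CHO-K1 cells stably expressing human ORL1 were preincubated 5 min at 37 °C, 5% CO2, in Krebs-Henseleit solution (pH 7.4) with 0.5 mM IBMX. Forskolin (3 μM final) and test compound (1–1000 nM) were then added with or without nociceptin and incubated 10 min at 37 °C. Cells were lysed, and intracellular cAMP was measured by enzyme immunoassay the same day.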

Calls of active or inactive are those of the source. No cut-off for these calls is given here.

Chain of Delta-type opioid receptor (P33533 whole entry): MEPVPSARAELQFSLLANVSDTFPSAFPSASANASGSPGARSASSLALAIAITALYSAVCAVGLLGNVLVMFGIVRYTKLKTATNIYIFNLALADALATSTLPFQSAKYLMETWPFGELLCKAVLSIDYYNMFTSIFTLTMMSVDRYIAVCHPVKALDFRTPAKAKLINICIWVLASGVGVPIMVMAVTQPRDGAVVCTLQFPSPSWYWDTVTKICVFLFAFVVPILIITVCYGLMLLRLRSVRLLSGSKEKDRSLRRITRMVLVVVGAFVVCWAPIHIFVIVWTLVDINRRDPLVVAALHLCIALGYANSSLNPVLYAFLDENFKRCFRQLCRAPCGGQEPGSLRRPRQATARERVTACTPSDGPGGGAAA
Chain of Kappa-type opioid receptor (P34975 whole entry): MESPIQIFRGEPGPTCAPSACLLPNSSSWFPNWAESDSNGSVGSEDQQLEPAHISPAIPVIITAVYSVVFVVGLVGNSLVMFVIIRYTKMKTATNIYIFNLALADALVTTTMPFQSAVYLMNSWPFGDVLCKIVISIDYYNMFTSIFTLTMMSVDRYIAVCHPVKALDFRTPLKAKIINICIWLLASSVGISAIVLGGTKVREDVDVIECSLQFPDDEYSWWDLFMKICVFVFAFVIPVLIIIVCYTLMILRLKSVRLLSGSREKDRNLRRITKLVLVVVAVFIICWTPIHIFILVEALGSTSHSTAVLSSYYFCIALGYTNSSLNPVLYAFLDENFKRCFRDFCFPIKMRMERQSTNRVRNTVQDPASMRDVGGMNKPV

Consider `Cc1ccc2nc(/C=C/c3ccc(Cl)cc3)nc(NCCCCCCNC(=N)N)c2c1`, for which the inhibitory constant (Ki) in assay [1] amounted to 0.3 µM; in assay [2] it was 0.089 µM. For the same compound, the Ratio Ki in assay [3] worked out at 3.37.

Take `NCCCCCCNc1nc(/C=C/c2ccc(Cl)cc2)nc2ccc(Cl)cc12`: the inhibition constant (Ki) in assay [1] was 0.38 µM; in assay [2] it was 0.294 µM. In addition, the Ratio Ki in assay [3] is 1.29.

Consider `Cc1ccc2nc(NC(=O)c3ccc(Cl)cc3)nc(NC3CCCCC3NC(=N)N)c2c1` (racemic), for which the inhibition constant (Ki) in assay [4] came to 0.31 µM; in assay [5] it was 4 µM; in assay [2], 0.0021 µM; in assay [6], 1.2 µM.

Consider `Cc1ccc2nc(/C=C/c3ccc(Cl)cc3)nc(N[C@H]3CCCC[C@H]3N)c2c1` (racemic), for which the Ki was 0.15 µM in assay [1] and 0.2 µM in assay [2]. Further, the Ratio Ki in assay [3] was found to be 0.75.

Turning to `Cc1ccc2nc(/C=C/c3ccc(Cl)cc3)nc(N[C@H]3CCCC[C@@H]3N)c2c1` (racemic), the inhibition constant (Ki) in assay [1] is 0.18 µM; in assay [2], 0.538 µM. Moreover, the Ratio Ki in assay [3] amounted to 0.33.

Consider `Cc1ccc2nc(NC(=O)c3ccc(Cl)cc3)nc(N[C@@H]3CCCC[C@@H]3NC(=N)N)c2c1` (single isomer, unassigned), for which the inhibition constant Ki turned out to be 0.33 µM in assay [4], 3.6 µM in assay [5], 0.0014 µM in assay [2] and 2.4 µM in assay [6]. Besides, in assay [7], the IC50 worked out at 0.017 µM. In addition, the result in assay [8] was inactive.

`Cc1ccc2nc(/C=C/c3ccc(Cl)cc3)nc(NCCCCCCN)c2c1`: the inhibition constant Ki turned out to be 0.12 µM in assay [1] and 0.232 µM in assay [2]. For the same compound, the Ratio Ki in assay [3] came out at 0.51.

As to `Cc1ccc2nc(NC(=O)c3ccc(Cl)cc3)nc(N[C@H]3CCCC[C@H]3NC(=N)N)c2c1` (single isomer, unassigned), the inhibition constant Ki stood at 0.27 µM in assay [4], 4.3 µM in assay [5], 0.14 µM in assay [2] and 0.51 µM in assay [6].

With `Cc1ccc2nc(/C=C/c3ccc(Cl)cc3)nc(NCCCCNC(=N)N)c2c1`, the values for the Ki in assay [1] and in assay [2] were 2.3 µM and 0.16 µM, respectively. For the same compound, the Ratio Ki in assay [3] was found to be 14.4.

For `Cc1ccc2c(NCCCCCCN)nc(/C=C/c3ccc(Cl)cc3)nc2c1`, the inhibition constant Ki is 0.2 µM in assay [1] and 0.42 µM in assay [2]. In assay [3], the Ratio Ki turned out to be 0.48.

With `CC(C)(C)c1ccc2nc(/C=C/c3ccc(Cl)cc3)nc(NCCCCCCN)c2c1`, the values for the inhibition constant Ki in assay [1] and in assay [2] were 0.38 µM and 0.292 µM, respectively. Further, the Ratio Ki in assay [3] turned out to be 1.3.

Turning to `Cc1cccc2nc(/C=C/c3ccc(Cl)cc3)nc(NCCCCCCN)c12`, the results for the inhibitory constant (Ki) in assay [1] and in assay [2] were 0.17 µM and 0.808 µM, respectively. For the same compound, the Ratio Ki in assay [3] is 0.21.

With `Cc1ccc2nc(/C=C/c3ccc(Cl)cc3)nc(N[C@H]3CC[C@@H](NC(=N)N)CC3)c2c1`, the Ki was determined as 0.06 µM in assay [1] and 0.152 µM in assay [2]. For the same compound, the Ratio Ki in assay [3] was 0.39.

With `Cc1ccc2nc(/C=C/c3ccc(Cl)cc3)nc(N[C@H]3CCCC[C@H]3NC(=N)N)c2c1` (racemic), the inhibitory constant (Ki) in assay [1] was 0.22 µM; in assay [2], 0.043 µM. Besides, the Ratio Ki in assay [3] was found to be 5.11.

For `NCCCCCCNc1nc(/C=C/c2ccc(Cl)cc2)nc2cc3ccccc3cc12`, the Ki in assay [1] turned out to be 0.41 µM; in assay [2], 0.133 µM. The Ratio Ki in assay [3] was found to be 3.08.

`NCCCCCCNc1nc(/C=C/c2ccc(Cl)cc2)nc2ccccc12`: the inhibitory constant (Ki) in assay [1] was 0.18 µM; in assay [2], 0.383 µM. Moreover, the Ratio Ki in assay [3] worked out at 0.47.

Regarding `Cc1ccc2nc(/C=C/c3ccc(Cl)cc3)nc(N[C@H]3CC[C@@H](N)CC3)c2c1`, the Ki is 0.41 µM in assay [1] and 0.162 µM in assay [2]. Further, the Ratio Ki in assay [3] was 2.53.

In the case of `Cc1ccc2nc(/C=C/c3ccc(Cl)cc3)nc(NCCCCN)c2c1`, the Ki was 0.25 µM in assay [1] and 0.194 µM in assay [2]. Also, the Ratio Ki in assay [3] was determined as 1.29.

As for `Cc1cccc2c(NCCCCCCN)nc(/C=C/c3ccc(Cl)cc3)nc12`, the inhibition constant Ki in assay [1] amounted to 0.93 µM; in assay [2], 0.653 µM. Also, the Ratio Ki in assay [3] turned out to be 1.42.

`Cc1ccc2nc(/C=C/c3ccc(Cl)cc3)nc(N[C@H]3CC[C@H](N)CC3)c2c1`: the Ki in assay [1] turned out to be 0.3 µM; in assay [2] it was 0.795 µM. Moreover, the Ratio Ki in assay [3] worked out at 0.37.

In the case of `Cc1ccc2nc(/C=C/c3ccc(Cl)cc3)nc(NCCN)c2c1`, the inhibitory constant (Ki) was 0.24 µM in assay [1] and 0.972 µM in assay [2]. For the same compound, in assay [3], the Ratio Ki was found to be 0.25.
